Measured values published in the M2OR odorant receptor database.

What was measured:
Details in all cases: stereoisomer not certain
OR11H2 (Homo sapiens) = molecular target: T1, OR11H2 (Homo sapiens) (UniProt Q8NH07)
T1 sequence (whole entry): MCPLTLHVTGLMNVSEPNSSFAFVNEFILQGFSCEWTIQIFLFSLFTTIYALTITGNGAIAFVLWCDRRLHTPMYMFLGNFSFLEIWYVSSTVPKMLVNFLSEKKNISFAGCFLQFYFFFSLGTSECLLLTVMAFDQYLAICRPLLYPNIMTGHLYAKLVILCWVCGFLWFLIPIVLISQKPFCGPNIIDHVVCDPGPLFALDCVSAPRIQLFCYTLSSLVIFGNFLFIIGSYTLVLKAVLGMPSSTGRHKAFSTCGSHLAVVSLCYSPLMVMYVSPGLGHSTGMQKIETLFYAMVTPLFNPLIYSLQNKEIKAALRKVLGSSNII
Summary of the method: (§1)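 Assay methods differ from source to source, frequently being transient luciferase assays in mammalian cell lines. For each receptor–molecule pair, the label responsive (active) applies when the original authors judged the measured signal statistically different from baseline, and non-responsive (inactive) applies otherwise.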

OR11H4 (Homo sapiens) = molecular target: T2, OR11H4 (Homo sapiens) (UniProt Q8NGC9)
T2 sequence (whole entry): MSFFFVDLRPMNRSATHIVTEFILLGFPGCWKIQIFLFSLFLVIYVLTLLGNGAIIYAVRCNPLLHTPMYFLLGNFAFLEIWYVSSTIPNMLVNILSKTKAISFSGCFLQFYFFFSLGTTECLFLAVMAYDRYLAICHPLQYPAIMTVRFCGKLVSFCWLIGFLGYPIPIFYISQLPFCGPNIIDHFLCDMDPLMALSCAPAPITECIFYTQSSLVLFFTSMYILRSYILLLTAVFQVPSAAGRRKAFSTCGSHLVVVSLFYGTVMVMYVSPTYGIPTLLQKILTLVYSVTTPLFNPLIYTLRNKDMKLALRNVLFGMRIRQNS
Summary of the method: as §1

OR11H6 (Homo sapiens) = molecular target: T3, OR11H6 (Homo sapiens) (UniProt Q8NGC7)
T3 sequence (whole entry): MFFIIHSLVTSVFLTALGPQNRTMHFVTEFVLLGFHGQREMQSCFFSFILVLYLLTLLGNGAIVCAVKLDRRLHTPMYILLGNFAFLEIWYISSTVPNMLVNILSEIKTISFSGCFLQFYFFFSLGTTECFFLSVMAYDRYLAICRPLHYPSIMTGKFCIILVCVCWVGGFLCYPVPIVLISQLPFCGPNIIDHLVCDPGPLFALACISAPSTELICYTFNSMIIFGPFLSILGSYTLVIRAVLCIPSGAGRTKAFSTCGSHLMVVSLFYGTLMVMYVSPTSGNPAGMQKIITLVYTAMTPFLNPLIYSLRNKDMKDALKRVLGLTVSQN
Summary of the method: as §1

OR11L1 (Homo sapiens) = molecular target: T4, OR11L1 (Homo sapiens) (UniProt Q8NGX0)
T4 sequence (whole entry): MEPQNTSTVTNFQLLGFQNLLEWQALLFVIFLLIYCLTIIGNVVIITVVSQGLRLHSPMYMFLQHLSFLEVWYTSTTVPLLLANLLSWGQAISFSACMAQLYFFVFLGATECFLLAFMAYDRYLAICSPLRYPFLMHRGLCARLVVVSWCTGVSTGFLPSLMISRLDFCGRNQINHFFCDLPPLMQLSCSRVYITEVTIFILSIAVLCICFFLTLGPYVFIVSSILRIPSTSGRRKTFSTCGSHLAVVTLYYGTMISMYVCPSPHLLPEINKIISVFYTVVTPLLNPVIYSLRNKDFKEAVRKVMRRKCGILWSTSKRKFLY
Summary of the method: as §1

OR12D2 (Homo sapiens) = molecular target: T5, OR12D2 (Homo sapiens) (UniProt P58182)
T5 sequence (whole entry): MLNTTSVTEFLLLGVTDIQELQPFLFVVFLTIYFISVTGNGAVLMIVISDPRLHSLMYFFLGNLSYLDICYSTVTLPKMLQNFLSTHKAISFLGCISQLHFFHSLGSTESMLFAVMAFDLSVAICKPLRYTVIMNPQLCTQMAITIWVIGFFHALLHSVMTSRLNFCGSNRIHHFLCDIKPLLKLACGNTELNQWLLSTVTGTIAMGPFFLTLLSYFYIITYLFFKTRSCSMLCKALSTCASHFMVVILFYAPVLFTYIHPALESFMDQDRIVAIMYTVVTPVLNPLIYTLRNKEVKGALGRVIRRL
Summary of the method: as §1

OR12D3 (Homo sapiens) = molecular target: T6, OR12D3 (Homo sapiens) (UniProt Q9UGF7)
T6 sequence (whole entry): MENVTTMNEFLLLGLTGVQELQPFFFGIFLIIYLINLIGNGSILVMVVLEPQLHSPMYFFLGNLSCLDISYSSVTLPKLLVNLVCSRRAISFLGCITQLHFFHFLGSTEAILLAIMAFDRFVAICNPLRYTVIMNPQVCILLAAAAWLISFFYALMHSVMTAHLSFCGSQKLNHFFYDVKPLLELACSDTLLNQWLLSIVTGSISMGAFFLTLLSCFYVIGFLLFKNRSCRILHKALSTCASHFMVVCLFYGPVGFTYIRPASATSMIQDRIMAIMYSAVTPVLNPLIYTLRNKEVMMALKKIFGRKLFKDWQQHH
Summary of the method: as §1

OR13A1 (Homo sapiens) = molecular target: T7, OR13A1 (Homo sapiens) (UniProt Q8NGR1)
T7 sequence (whole entry): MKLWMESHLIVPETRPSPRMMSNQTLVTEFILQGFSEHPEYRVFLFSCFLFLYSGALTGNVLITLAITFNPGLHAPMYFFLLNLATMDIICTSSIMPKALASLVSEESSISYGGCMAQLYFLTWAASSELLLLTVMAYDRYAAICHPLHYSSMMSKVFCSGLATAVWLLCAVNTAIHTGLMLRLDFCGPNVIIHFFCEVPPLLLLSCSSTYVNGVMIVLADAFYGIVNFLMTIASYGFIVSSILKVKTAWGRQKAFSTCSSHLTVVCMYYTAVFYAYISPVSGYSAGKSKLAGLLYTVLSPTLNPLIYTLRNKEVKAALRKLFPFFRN
Summary of the method: as §1

OR13C2 (Homo sapiens) = molecular target: T8, OR13C2 (Homo sapiens) (UniProt Q8NGS9)
T8 sequence (whole entry): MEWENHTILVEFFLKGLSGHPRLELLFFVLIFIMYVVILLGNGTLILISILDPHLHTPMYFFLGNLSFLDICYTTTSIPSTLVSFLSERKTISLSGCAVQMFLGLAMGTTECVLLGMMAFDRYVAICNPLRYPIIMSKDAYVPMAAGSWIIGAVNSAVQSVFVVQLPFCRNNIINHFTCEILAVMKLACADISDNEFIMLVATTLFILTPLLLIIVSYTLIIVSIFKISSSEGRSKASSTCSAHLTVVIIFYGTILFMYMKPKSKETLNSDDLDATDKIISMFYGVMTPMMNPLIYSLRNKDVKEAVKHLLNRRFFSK
Summary of the method: as §1

OR13C3 (Homo sapiens) = molecular target: T9, OR13C3 (Homo sapiens) (UniProt Q8NGS6)
T9 sequence (whole entry): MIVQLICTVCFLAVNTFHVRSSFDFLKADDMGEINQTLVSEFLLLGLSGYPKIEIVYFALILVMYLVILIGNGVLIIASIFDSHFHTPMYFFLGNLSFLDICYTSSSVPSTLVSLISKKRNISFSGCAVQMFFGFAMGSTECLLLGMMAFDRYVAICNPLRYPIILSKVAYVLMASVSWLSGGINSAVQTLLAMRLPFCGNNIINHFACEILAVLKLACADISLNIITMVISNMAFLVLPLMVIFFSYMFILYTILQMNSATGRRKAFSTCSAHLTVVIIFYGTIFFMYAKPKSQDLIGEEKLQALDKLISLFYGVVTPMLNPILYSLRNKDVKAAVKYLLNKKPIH
Summary of the method: as §1

OR13C4 (Homo sapiens) = molecular target: T10, OR13C4 (Homo sapiens) (UniProt Q8NGS5)
T10 sequence (whole entry): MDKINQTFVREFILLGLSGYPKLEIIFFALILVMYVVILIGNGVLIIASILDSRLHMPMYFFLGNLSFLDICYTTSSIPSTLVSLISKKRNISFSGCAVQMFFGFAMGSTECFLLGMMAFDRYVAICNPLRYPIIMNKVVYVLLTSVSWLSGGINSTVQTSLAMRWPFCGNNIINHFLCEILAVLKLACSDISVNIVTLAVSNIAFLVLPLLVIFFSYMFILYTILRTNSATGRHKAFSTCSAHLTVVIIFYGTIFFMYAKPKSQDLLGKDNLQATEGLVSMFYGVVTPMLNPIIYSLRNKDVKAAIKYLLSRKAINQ
Summary of the method: as §1

OR13C5 (Homo sapiens) = molecular target: T11, OR13C5 (Homo sapiens) (UniProt Q8NGS8)
T11 sequence (whole entry): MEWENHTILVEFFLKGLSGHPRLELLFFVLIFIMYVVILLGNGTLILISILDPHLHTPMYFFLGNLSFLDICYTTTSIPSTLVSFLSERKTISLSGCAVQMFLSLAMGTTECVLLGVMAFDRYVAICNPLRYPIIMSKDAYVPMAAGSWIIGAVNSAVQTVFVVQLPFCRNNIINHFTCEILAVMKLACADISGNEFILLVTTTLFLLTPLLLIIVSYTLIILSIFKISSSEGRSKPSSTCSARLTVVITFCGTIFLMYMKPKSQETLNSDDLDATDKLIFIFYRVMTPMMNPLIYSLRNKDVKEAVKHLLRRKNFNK
Summary of the method: as §1

OR13C8 (Homo sapiens) = molecular target: T12, OR13C8 (Homo sapiens) (UniProt Q8NGS7)
T12 sequence (whole entry): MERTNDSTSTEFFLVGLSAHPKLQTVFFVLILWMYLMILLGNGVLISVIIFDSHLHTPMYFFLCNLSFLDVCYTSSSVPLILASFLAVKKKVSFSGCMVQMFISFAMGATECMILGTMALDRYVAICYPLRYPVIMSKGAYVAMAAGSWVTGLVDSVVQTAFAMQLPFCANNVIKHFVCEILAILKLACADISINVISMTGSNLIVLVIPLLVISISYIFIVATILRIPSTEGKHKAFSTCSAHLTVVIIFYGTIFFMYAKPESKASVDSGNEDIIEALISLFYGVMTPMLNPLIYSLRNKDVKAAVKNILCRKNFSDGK
Summary of the method: as §1

OR13C9 (Homo sapiens) = molecular target: T13, OR13C9 (Homo sapiens) (UniProt Q8NGT0)
T13 sequence (whole entry): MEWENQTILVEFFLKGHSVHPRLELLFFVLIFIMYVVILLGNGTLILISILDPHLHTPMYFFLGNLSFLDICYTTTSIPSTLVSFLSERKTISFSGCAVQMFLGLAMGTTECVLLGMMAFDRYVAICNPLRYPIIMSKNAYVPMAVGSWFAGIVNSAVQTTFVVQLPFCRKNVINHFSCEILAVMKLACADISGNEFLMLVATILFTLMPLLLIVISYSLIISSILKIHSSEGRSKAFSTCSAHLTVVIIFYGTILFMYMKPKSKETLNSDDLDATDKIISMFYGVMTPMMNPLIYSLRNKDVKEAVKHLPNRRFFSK
Summary of the method: as §1

OR13D1 (Homo sapiens) = molecular target: T14, OR13D1 (Homo sapiens) (UniProt Q8NGV5)
T14 sequence (whole entry): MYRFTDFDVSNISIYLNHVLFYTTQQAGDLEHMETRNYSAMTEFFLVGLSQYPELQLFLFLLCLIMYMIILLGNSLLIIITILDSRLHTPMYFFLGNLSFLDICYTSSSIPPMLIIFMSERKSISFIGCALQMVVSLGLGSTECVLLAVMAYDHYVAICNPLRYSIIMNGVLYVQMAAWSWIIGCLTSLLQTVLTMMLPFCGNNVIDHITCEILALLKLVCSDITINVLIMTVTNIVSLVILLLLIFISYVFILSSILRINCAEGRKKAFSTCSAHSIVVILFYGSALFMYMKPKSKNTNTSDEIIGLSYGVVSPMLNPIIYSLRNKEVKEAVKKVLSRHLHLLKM
Summary of the method: as §1

OR13F1 (Homo sapiens) = molecular target: T15, OR13F1 (Homo sapiens) (UniProt Q8NGS4)
T15 sequence (whole entry): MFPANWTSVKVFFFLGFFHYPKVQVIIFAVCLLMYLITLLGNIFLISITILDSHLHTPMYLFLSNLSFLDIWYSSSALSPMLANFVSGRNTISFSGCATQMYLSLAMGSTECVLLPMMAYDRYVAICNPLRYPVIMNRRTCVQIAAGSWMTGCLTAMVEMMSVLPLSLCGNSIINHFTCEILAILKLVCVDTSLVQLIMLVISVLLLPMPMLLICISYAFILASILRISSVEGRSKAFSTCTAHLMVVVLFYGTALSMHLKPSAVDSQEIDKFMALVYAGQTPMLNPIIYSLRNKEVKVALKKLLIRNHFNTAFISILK
Summary of the method: as §1

OR13G1 (Homo sapiens) = molecular target: T16, OR13G1 (Homo sapiens) (UniProt Q8NGZ3)
T16 sequence (whole entry): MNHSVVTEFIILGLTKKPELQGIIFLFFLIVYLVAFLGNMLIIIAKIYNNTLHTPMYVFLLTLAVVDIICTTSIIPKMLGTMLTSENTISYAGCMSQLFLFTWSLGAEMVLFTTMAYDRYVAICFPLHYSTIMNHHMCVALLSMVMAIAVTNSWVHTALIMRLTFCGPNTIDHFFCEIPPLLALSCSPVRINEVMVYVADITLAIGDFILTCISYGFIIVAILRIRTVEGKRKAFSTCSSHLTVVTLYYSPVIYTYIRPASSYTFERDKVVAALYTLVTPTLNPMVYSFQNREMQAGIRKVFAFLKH
Summary of the method: as §1

Measured: odorant receptor agonist call

CCCCCC(=O)C(C)C(C)=O (stereo unspecified)
inactive: OR11H2 (Homo sapiens) | OR11H4 (Homo sapiens) | OR11H6 (Homo sapiens) | OR11L1 (Homo sapiens) | OR12D2 (Homo sapiens) | OR12D3 (Homo sapiens) | OR13A1 (Homo sapiens) | OR13C2 (Homo sapiens) | OR13C3 (Homo sapiens) | OR13C4 (Homo sapiens) | OR13C5 (Homo sapiens) | OR13C8 (Homo sapiens) | OR13C9 (Homo sapiens) | OR13D1 (Homo sapiens) | OR13F1 (Homo sapiens) | OR13G1 (Homo sapiens)
